Inhibition of phage lysis and IC50 data for 41 compounds are collected here from PubChem BioAssay AID588386 (Southern Research Specialized Biocontainment Screening …, 2011).

Active and inactive are the calls of the source.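 How the source made its calls: active means phage lysis blocked by at least 50% at any tested dose; inconclusive means replicate wells disagree with each other; inactive means the rest.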

Test [1] is described as follows: protection of E. coli UTI89 from phage lysis – set 6, capsule biogenesis inhibitor project, dose response (AID 588386). The settings on record: E. coli UTI89 K1F phage lysis inhibition, OD600; at 100 µM (top of the series). The essentials:
(§1)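 Assay system: E. coli UTI89 (K1) and kpsM mutant. Input: overnight bacterial cultures diluted 1:100 into wells. Medium: LB growth medium. Read-out: phage lysis judged from OD600 3 h after phage infection. Times: 1.25 h compound pre-phage, 3 h lysis read, 37 °C shaking. Measured by: absorbance at 600 nm (OD600).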

Test [2] has as its system E. coli UTI89 K1F phage lysis inhibition, OD600. Described as above. Summed up:
as §1

For `O=C(Nc1ccc(Cl)cc1)c1ccc2ncccc2c1`, the inhibition of phage lysis in test [1] was 1.19% (inactive).

Regarding `COC(=O)c1ccc(NC(=O)c2ccc3[nH]ccc3c2)cc1`, the inhibition of phage lysis in test [1] is 0.87% (inactive).

For `O=C(Nc1ccc(Br)cc1)c1ccc2ncsc2c1`, the inhibition of phage lysis in test [1] is 0% (inactive). Turning to `O=C(Nc1ccc(Br)cc1)c1ccc2[nH]ccc2c1`, the inhibition of phage lysis in test [1] was 1.16% (inactive).

`O=C(Nc1ccc(F)cc1)c1ccc2ncccc2c1`: the inhibition of phage lysis in test [1] was 0.3% (inactive).

Regarding `O=C(NCc1ccco1)c1ccc2[nH]ccc2c1`, the inhibition of phage lysis in test [1] is 0.86% (inactive).

As for `O=C(Nc1cccc(F)c1)c1ccc2ncsc2c1`, the inhibition of phage lysis in test [1] is 0.9% (inactive). As to `O=C(Nc1ccccc1F)c1ccc2ncsc2c1`, the inhibition of phage lysis in test [1] was 0.6% (inactive). Take `O=C(NCc1ccco1)c1ccc2ncccc2c1`: the inhibition of phage lysis in test [1] is 0.91% (inactive).

With `O=C(Nc1cccnc1)c1ccc2[nH]ccc2c1`, the inhibition of phage lysis in test [1] was 0.87% (inactive).

In the case of `O=C(NCc1ccco1)c1ccc2nc[nH]c2c1`, in test [1], the inhibition of phage lysis is 0% (inactive). In the case of `O=C(Nc1ccc(Br)cc1)c1ccc2nc[nH]c2c1`, the inhibition of phage lysis in test [1] was 0% (inactive). In the case of `O=C(Nc1ccc(Cl)cc1)c1ccc2nc[nH]c2c1`, the inhibition of phage lysis in test [1] was -0.32% (inactive).

In the case of `O=C(Nc1cccc(F)c1)c1ccc2[nH]ccc2c1`, the inhibition of phage lysis in test [1] is -0.99% (inactive). For the compound `COc1ccc(NC(=O)c2ccc3nc[nH]c3c2)cc1`, in test [1], the inhibition of phage lysis was 0.32% (inactive). For `O=C(Nc1ccc(C(F)(F)F)cc1)c1ccc2ncsc2c1`, the inhibition of phage lysis in test [1] is 16.7% (inactive). Still for that read-out and setting: in the case of `O=C(Nc1ccc(Cl)cc1)c1ccc2[nH]ccc2c1` it was 0.86% (inactive); in that of `COC(=O)c1ccc(NC(=O)c2ccc3ncsc3c2)cc1`, 11.5% (inactive); in that of `O=C(Nc1ccc(C(F)(F)F)cc1)c1ccc2[nH]ccc2c1`, -0.66% (inactive). Consider `O=C(Nc1ccc(Cl)cc1)c1ccc2ncsc2c1`, for which the inhibition of phage lysis in test [1] is 1.47% (inactive). Turning to `O=C(Nc1ccc(F)cc1)c1ccc2[nH]ccc2c1`, the inhibition of phage lysis in test [1] is -0.29% (inactive). As to `O=C(Nc1ccccc1F)c1ccc2ncccc2c1`, the inhibition of phage lysis in test [1] is -2.29% (inactive). As for `Cc1ccc(NC(=O)c2ccc3[nH]ccc3c2)cc1`, the inhibition of phage lysis in test [1] was -2.3% (inactive). Take `O=C(Nc1ccc(C(F)(F)F)cc1)c1ccc2nc[nH]c2c1`: the inhibition of phage lysis in test [1] was -0.68% (inactive). On to `O=C(Nc1ccccn1)c1ccc2nc[nH]c2c1`, for which, in test [1], the inhibition of phage lysis is 0% (inactive). Same read-out and setting: in the case of `O=C(Nc1ccncc1)c1ccc2ncccc2c1` it was 0% (inactive); in that of `O=C(Nc1ccc(F)cc1)c1ccc2ncsc2c1`, -0.68% (inactive). Same read-out and setting: in the case of `O=C(Nc1ccccc1F)c1ccc2nc[nH]c2c1` it was 0.34% (inactive); in that of `O=C(NCc1ccco1)c1ccc2ncsc2c1`, 0.88% (inactive); in that of `O=C(Nc1cccc(F)c1)c1ccc2ncccc2c1`, -1.15% (inactive). Regarding `Cc1ccc(NC(=O)c2ccc3ncsc3c2)cc1`, the inhibition of phage lysis in test [1] is 0% (inactive). With `O=C(Nc1cccnc1)c1ccc2ncsc2c1`, the inhibition of phage lysis in test [1] is 1.77% (inactive). As for `O=C(Nc1ccccc1F)c1ccc2[nH]ccc2c1`, in test [1], the inhibition of phage lysis is 0.33% (inactive). As for `COc1ccc(NC(=O)c2ccc3ncsc3c2)cc1`, in test [1], the inhibition of phage lysis was 3.54% (inactive). In the case of `O=C(Nc1ccncc1)c1ccc2ncsc2c1`, in test [2], the IC50 (in general, the concentration needed to halve the response being measured) is 1640 nM. As for `O=C(Nc1cccnc1)c1ccc2ncccc2c1`, in test [1], the inhibition of phage lysis was 0.61% (inactive). Consider `O=C(Nc1cccc(F)c1)c1ccc2nc[nH]c2c1`, for which the inhibition of phage lysis in test [1] is 0% (inactive).

As for `O=C(Nc1ccc(F)cc1)c1ccc2nc[nH]c2c1`, the inhibition of phage lysis in test [1] is 0.99% (inactive). On the same count and under the same terms, next, `COc1ccc(NC(=O)c2ccc3[nH]ccc3c2)cc1`: -14.7% (inactive); `O=C(Nc1ccncc1)c1ccc2[nH]ccc2c1`: 0.29% (inactive). On to `O=C(Nc1ccccn1)c1ccc2ncccc2c1`, for which, in test [1], the inhibition of phage lysis is 1.21% (inactive).
